Screening data from PubChem BioAssay.
Yeast lifespan up: extends the lifespan of yeast | 130,000 tested, 0.68% active | S. cerevisiae growth with nicotinamide, OD615; deaD strain in restrictive glucose medium | inhibition of the nicotinamide effect, % at 10 µM;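 active means inhibition above a set limit, placed 3 SD over the median of all compounds, cut at about 26% in these data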
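Assay system: engineered S. cerevisiae DeaD replicative-lifespan strain, galactose-grown log-phase cells; medium: restrictive CSMM-D dextrose medium; also added: nicotinamide, 1.5 mM, co-present with compound; schedule: 48 h compound exposure at 30 °C, humidified; detection: absorbance at 615 nm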
Ins promoter up: MIN6 insulin promoter up-regulation; MIN6 insulin promoter-GFP reporter, high-content imaging; stronger effect = higher value; z-score at 5 µM; 190,000 tested, 0.3% active;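 active means z-score above 3 at 5 µM with at least 500 cells counted in the well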
RAM inhibit: inhibitors of the yeast RAM network; S. cerevisiae dse1pr::URA3 reporter, 5-FOA growth OD615, 2 d; analog-sensitive cbk1-as2 kinase mutant strain; inhibition, % at 50 µM; 190,000 tested, 1.8% active; AID 868;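 active means inhibition above a set limit, 3 SD over mean compound inhibition, cut at about 8.4% in these data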;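 further: inhibition rescues growth on 5-FOA so higher OD means more RAM inhibition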
Insulin prom inh: TRM-6 insulin promoter activity inhibition | AID 1273 | inhibition, % at 2 µM | TRM-6 cells, insulin promoter-eGFP reporter, imaging; reporter expression induced with tamoxifen | 130,000 tested, 0.9% active;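 active means inhibition above the mean plus 3 SD, with well images judged a real hit on visual review, cut at about 60% in these data, passing the limit was not always enough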
Yeast growth inh: yeast BB579 growth reduction in restrictive medium | S. cerevisiae BB579 growth, OD615, 48 h | 140,000 tested, 0.51% active | inhibition, % at 10 µM;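 active means inhibition above a set limit, 3 SD over the mean compound inhibition, cut at about 44% in these data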
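Detection: OD615 turbidity measurement; Material: Saccharomyces cerevisiae DeaD strain BB579, replicative lifespan model yeast; Timing: 48 h exposure, 30 °C; Doses: single 10 µM dose; Medium: CSMM-D restrictive synthetic medium containing dextrose (glucose); Controls: amphotericin B at 10 µg/mL as positive control.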
Numbers stand for hits; n = inactive; x = no result given. Shown are actives, neighbours in structure and some others; about 3.1% of the full set was active somewhere.

SMILES	Yeast lifespan up	Ins promoter up	RAM inhibit	Insulin prom inh	Yeast growth inh
COc1ccc(-c2cn[nH]c2-c2ccc(OCc3ccc(F)cc3)cc2O)cc1OC	x	n	x	x	x
CCCCn1c(=O)c(C(=O)OCC)c(O)c2ccccc21	n	x	n	x	n
Cn1cnnc1Sc1ccc(/C=C/C(=O)c2ccc(O)cc2)cc1[N+](=O)[O-]	x	x	8.4	n	x
N/C(=N\OC(=O)COc1ccc2ccccc2c1Br)c1cccnc1	x	n	n	x	x
CC1CCCC2(C1)NC(=S)c1c(sc3c1CCCC3)N2 (configuration not stated)	n	n	n	n	86
Nc1nc(CSc2ccc(Cl)cc2)nc(N2CCCCC2)n1	x	n	9.0	n	x
Cc1nc(CSc2nnc(C)s2)cs1	n	n	n	62	n
O=C1/C(=C/c2cccc([N+](=O)[O-])c2)CCc2ccccc21	n	n	n	n	n
CCCN(CCC)C(=O)CSc1nc2ccccc2c(=O)n1CC1COc2ccccc2O1 (configuration not stated)	n	x	9.0	n	n
Cc1ccc(N(C(=O)CS(=O)CC(=O)Nc2ccc(F)cc2)C(C(=O)NC2CCCCC2)c2ccco2)cc1 (configuration not stated)	94	n	n	n	n
C(=C\c1ccco1)/c1nc2ccccc2[nH]1	x	n	n	x	x
CCCOC(=O)c1ccc(Oc2c(-c3ccc(OC)cc3O)n[nH]c2C)cc1	n	n	10	n	n
O=C(O)C1CC=CCC1C(=O)NNc1ccccc1 (configuration not stated)	x	n	n	x	x
COc1ccc(CC(=O)NNC(=O)CSc2nnc(C)n2-c2ccccc2)cc1	n	n	n	n	n
COc1ccc2cc(C(C)c3nc4ccccc4c(=O)n3N)ccc2c1 (configuration not stated)	31	n	n	n	n
CCOC(=O)c1ccc(CNCc2ccc(Br)cc2)cc1	n	n	n	n	n
Nc1ccc2nc(SCc3ccc([N+](=O)[O-])cc3)sc2c1	n	n	n	x	n
CCOC(=O)c1c(N)sc(C(O)(C(F)(F)F)C(F)(F)F)c1-c1ccc(F)cc1	n	n	n	n	48
Nc1[nH]c(=O)ncc1F	n	n	n	n	74
COc1ccc(C(=O)N/N=C/c2cn[nH]c2-c2ccc(OC)cc2OC)cc1	n	n	n	66	n
Cc1ccc(-n2c(C)cc(C(=O)OCC(=O)N(CC(C)C)C3CCS(=O)(=O)C3)c2C)cc1 (configuration not stated)	n	n	n	n	n
CCOc1ccc(NC(=O)CNC(=O)c2ccc(OC)c(OC)c2)cc1	n	n	8.8	n	n
S=c1[nH]nc(-c2ccccc2)n1CC1CCCO1 (configuration not stated)	n	3.1	n	n	n
Cn1c(SCc2ccc(F)cc2)nnc1-c1cccs1	n	n	n	71	n
c1ccc(CSc2nc3ccccc3[nH]2)cc1	x	n	x	x	x
SMILES	Yeast lifespan up	Ins promoter up	RAM inhibit	Insulin prom inh	Yeast growth inh
Cc1ccc(-c2noc(C3CCCN(C(=O)c4ccc(F)cc4F)C3)n2)cc1 (configuration not stated)	n	x	n	n	n
CCN(CC)S(=O)(=O)c1ccc2c(c1)C(=NO)c1cc(S(=O)(=O)N(CC)CC)ccc1-2	x	n	10	n	n
CC(=O)Nc1ccc2nc(-c3ccco3)[nH]c2c1	x	n	n	n	x
O=C(CN1CCN(c2ccccc2O)CC1)Nc1ccc2c(c1)CCC2	n	n	n	x	n
CC(=O)c1c(C)nc2ccccc2c1N	n	n	n	88	n
CCSc1nc(O)c(C2OC(=O)c3c2ccc(OC)c3OC)c(=O)n1CC (configuration not stated)	n	n	n	n	n
CCOC(=O)Cc1c(C)nc2c(-c3cccc(Br)c3)cnn2c1C	n	n	n	x	n
O=C(NC(=S)NNC(=O)c1ccccc1O)c1ccco1	82.4	n	n	x	n
Cc1cc(C)nc(NS(=O)(=O)c2ccc(NC(=O)CCN3C(=O)c4ccccc4C3=O)cc2)n1	38	n	n	n	n
CCOC(=O)c1cnn(-c2nc(-c3ccccc3F)cs2)c1C(F)(F)F	n	n	n	n	n
O=S(=O)(Nc1nc2cc3c(cc2nc1Cl)OCCO3)c1ccccc1	x	n	n	x	x
CC(=O)NC1C(=O)SC1(C)C (configuration not stated)	n	n	n	88	n
COc1ccc(NS(=O)(=O)c2cc(N/C(=N\S(=O)(=O)c3ccccc3)c3ccc(F)cc3)ccc2Cl)cc1	n	n	n	n	n
COn1c(SCc2cccc(Cl)c2)nc2ccccc2c1=O	n	n	n	n	n
Cc1cccc(-c2cc(C(=O)NCc3ccccn3)c3ccccc3n2)c1	n	n	n	x	n
CN(C)S(=O)(=O)c1cccc(NC(=O)CNCC2CCCCC2)c1	x	n	n	n	x
CCOC(=O)C1=Nc2ccccc2C1=[N+]=[N-]	n	n	n	x	100
CCc1ccc(N2CN=c3s/c(=C\c4ccccc4)c(=O)n3C2)cc1	x	n	x	x	x
COc1ccc(NS(=O)(=O)c2cc(NC(=O)/C=C/c3ccccc3OC)ccc2N2CCCCC2)cc1	n	n	11	n	n
NC(=O)[C@@H]1CC2(CC(c3cccc(NC(=O)[C@@H]4CCC(=O)N4)c3)=NO2)CN1C(=O)Cc1ccc([N+](=O)[O-])cc1 (some centres not stated)	x	n	x	x	x
CC(C)C(c1nnnn1C1CCCC1)N1CCOCC1 (configuration not stated)	x	3	n	n	n
CCOc1cc(S(=O)(=O)NCCc2cccc(C)c2)c(OCC)cc1-n1cnnn1	n	n	8.8	n	n
Cc1[nH]n(-c2ccccc2)c(=O)c1/C=N/Nc1nncc(-c2ccccc2)n1	n	n	n	n	98
O=C1CCC(C(=O)Nc2ccccc2N2CCOCC2)=NN1	x	n	x	x	x
COc1ccc(S(=O)(=O)c2ccc(OCC3CO3)cc2)cc1 (configuration not stated)	x	n	n	x	x
SMILES	Yeast lifespan up	Ins promoter up	RAM inhibit	Insulin prom inh	Yeast growth inh
Cc1cccc(NC(=S)N=Nc2c(O)n(CN3CCOCC3)c3ccccc23)c1C	n	n	n	78	n
Cc1ccc(-n2c(=O)c3sccc3n(CC(=O)NCc3ccco3)c2=O)cc1	n	n	n	n	n
Cc1sc(NC(=O)c2ccccc2)c(C(=O)c2ccccc2)c1C	n	n	11	n	n
COc1ccc(Cl)cc1NC(=O)c1c(-c2ccccc2)noc1C	n	18	n	n	n
COc1ccccc1OCCSc1nc2ccc([N+](=O)[O-])cc2s1	n	x	n	n	n
CCc1nnc(NS(=O)(=O)c2ccc(NC(=S)NC(=O)/C=C/c3ccccc3)cc2)s1	n	n	n	n	n
COc1ccc(CN(C(=O)CSc2nnc(-c3ccccc3C)o2)c2ccc(F)cc2)cc1	x	x	11	n	n
COc1ccc(NS(=O)(=O)c2ccc(N3CCOCC3)c(NC(=O)c3ccccc3Cl)c2)cc1	n	n	n	n	n
COC(=O)/C=C1\N/C(=N\c2nc(C)cc(C)n2)N(c2ccc(Cl)cc2)C1=O	x	n	x	x	x
